Assay outcomes deposited in PubChem by several laboratories.
Compounds with a hit are over-represented: about 5.6% of the library has one in this group of screens.
UPR CHOP act – apoptotic UPR (CHOP) activation; activation, % at 10 µM; actives 0.34% (n = 330,000); CHO-CHOP luciferase reporter, luminescence; percent of tunicamycin response over DMSO baseline;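 active = at 10 µM dose, activation of 40% or more, normalized to positive control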;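 note: 100% = tunicamycin at 10 µg/mL and 0% = DMSO alone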
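Evaluation: % reporter activation, DMSO baseline versus tunicamycin full activation; System: CHO-CHOP luciferase reporter cell line; Input: 500 cells/well; Incubation: 6 h compound treatment, 37 °C; Measured by: Steady-Glo luciferase luminescence; Dosing: one dose, 10 µM in 0.5% DMSO; Buffer or medium: F12 medium, 10% FBS; Benchmarks: positive tunicamycin 10 µg/mL, negative DMSO alone.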
aDG glyco up – alpha-DG glycosylation activation. Pro5-aDG cells, alpha-DG glycosylation AlphaScreen (IIH6); 0% Pro5, 100% B10-LARGE cell signal. activation, % at 10 µM. actives 0.22% (n = 360,000). AID 624168;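 active = activation of at least 8% versus controls, or a plate z-score of at least 8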;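 note: Pro5 are CHO cells carrying HIG-tagged alpha-DG that lacks glycosylation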
CHOP inh – blocks CHOP induction under ER stress; actives 3.8% (n = 220,000); AID 2732; CHO-K1 CHOP-promoter luciferase, tunicamycin-induced, 15-18 h; inhibition, % at 10 µM;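 active = compounds that reduced the stress-induced luciferase reporter signal by more than about 70% of percent inhibition, limit read from the data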;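 note: 0% = tunicamycin plus vehicle and 100% = wells without tunicamycin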
MPTP block – blocks calcium-induced mitochondrial swelling; actives 1.4% (n = 360,000); AID 602449; isolated mouse mitochondria, Ca2+ swelling absorbance, 30 min; inhibition, % at 10 µM;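 active = inhibition of 50% or more, scaled per plate between neutral and stimulator controls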;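 note: 0% = DMSO wells given calcium and 100% = 1 mM EGTA wells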
XBP1 UPR activ – activators of adaptive arm of unfolded protein response (XBP1) | CHO-XBP1 luciferase reporter, IRE1-XBP1 UPR activation, luminescence; percent of tunicamycin response, DMSO as zero | actives 0.33% (n = 330,000) | AID 463104 | activation, % at 20 µM;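 active = versus positive control, 20 µM dose yields 30% or more activation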;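 note: 100% = tunicamycin at 10 µg/mL and 0% = DMSO only wells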
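Material: IRE1-XBP1 luciferase reporter CHO line / Quantity: one thousand reporter cells per well / Buffer or medium: F12 with 10% serum / Compound: 20 µM single concentration, DMSO 1% / Times: 6 h treatment, 37 °C / Detection: Steady-Glo luciferase glow luminescence, 10 min after reagent addition / Benchmarks: tunicamycin high, DMSO low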
GRIN3A LBD mod – modulators (binders) of human NR3A ligand-binding domain. NR3A LBD differential scanning fluorimetry, Tm shift; 0% = protein alone, 100% = glycine-bound protein. Tm shift relative to glycine control, % at 25 µM. actives 2.5% (n = 340,000). AID 1259313;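 active = melting temperature shift of at least 10% of the positive control shift, at one fixed dose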
MPTP counter – membrane potential counter-screen of mitochondrial pore inhibitors. shares compounds with MPTP block. isolated mitochondria, Rhodamine 123 fluorescence. inhibition, % at 10 µM. actives 78% (n = 5,000). AID 624504; in the data active = inhibition above about 22%;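 note: 0% = DMSO vehicle and 100% = positive control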
aDG conf – confirmation of alpha dystroglycan glycosylation activators; AID 651671; actives 17% (n = 600); shares compounds with aDG glyco up; Pro5-aDG cells, alpha-DG glycosylation, IIH6 AlphaLISA; scaled to LARGE-overexpressing B10 cells as 100%; activation, % at 10 µM (by protocol);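 active = activation of at least 7% in one or more replicates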;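 note: cells exposed to compound for two days before detection; 0% = DMSO-treated Pro5 cells and 100% = DMSO-treated B10-LARGE cells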
* hit, by the source's call; nt = not tested or not shown.

SMILES	UPR CHOP act	aDG glyco up	CHOP inh	MPTP block	XBP1 UPR activ	GRIN3A LBD mod	MPTP counter	aDG conf
Cc1csc2ncnc(NCCc3ccccn3)c12	3.1	10.4*	55.1	86.9*	-2.3	-0.8	69.5*	1.7
Cc1ccc(OCCCCn2ccnc2C)c(C)c1	-0.8	3.0*	16.1	61.1*	-1.7	-1.5	27.0*	-0.9
O=C(NNc1ccnc2cc(Cl)ccc12)C1CCCCC1	3.3	10.0*	65.1	99.2*	-0.2	1.9	90.3*	-0.4
Cc1ccc(NS(=O)(=O)c2ccc(C(=O)NC3CCN(Cc4ccccc4)CC3)cc2)cc1	3.5	13.4*	nt	59.5*	-2.2	-6.1	21.8*	4.8*
COc1ccc(CCN2C(=O)CSC2=Nc2ccc(C(C)C)cc2)cc1OC	7.9	2.9*	54.7	90.3*	2.2	-0.9	94.2*	0.2
O=C1O/C(=C/c2ccccc2)c2ccccc21	4.0	0.1	3.2	0.9	3.8	-28.0	nt	nt
COc1ccc(-n2nc(C(=O)NCC(=O)NCc3ccccc3OC)c3ccccc3c2=O)c(OC)c1	-0.8	-0.1	-9.3	-0.2	-1.0	-0.4	nt	nt
Nc1nc(Cl)cc(N2CCC(c3cc(-c4ccc(Cl)cc4Cl)n[nH]3)CC2)n1	8.0	11.1*	88.5*	64.5*	4.8	13.0*	63.0*	1.4
CC(CNC(=O)c1cc(COc2ccc3ncccc3c2)on1)c1ccccc1 (stereo unspecified)	3.1	4.7*	nt	98.6*	-4.6	-0.8	101.5*	2.3
CCOC(=O)C1CCCN(S(=O)(=O)c2ccc(S(=O)(=O)N3CCCC3)cc2)C1 (stereo unspecified)	3.6	4.5*	nt	61.5*	-3.4	0.8	73.6*	-0.5
Cc1nc(SCC(=O)N2CCCCCC2)[nH]c(=O)c1C	-0.3	-0.2	nt	-0.2	3.8	-0.1	nt	nt
CC(C)CN(C(=O)COc1ccc([N+](=O)[O-])cc1)c1c(N)n(CC(C)C)c(=O)[nH]c1=O	-1.2	0.4	nt	-0.2	-1.3	-2.5	nt	nt
CCCCCn1c(=O)c(C(=O)OCC)c(O)c2ccccc21	-2.1	-0.1	25.4	-0.3	-0.9	-0.5	nt	nt
Cc1cccc(N2CCN(C(=O)CSCc3c(C)noc3C)CC2)c1C	9.1	6.8*	50.9	89.6*	1.9	-1.3	74.7*	2.2
O=C(COc1ccc(S(=O)(=O)NC2CCCCC2)cc1)NCC1CCCO1 (stereo unspecified)	-1.3	0.2	21.6	-0.7	-2.7	-1.3	nt	nt
CC(C)(C)c1nnc(NC(=O)Nc2ccc(Cl)cc2)s1	4.5	2.2*	22.7	58.0*	4.0	-0.2	85.6*	0.0
CCOC(=O)c1cc(CC)sc1NC(=O)COC	0.2	0.0	43.6	0.8	0.7	-0.1	nt	nt
Cc1ccc(C2(c3noc(CN4CCC(c5ccncc5)CC4)n3)CCCC2)cc1	-0.7	6.0*	42.6	69.3*	3.9	-1.3	46.4*	-0.3
O=S(=O)(c1ccc(Cl)cc1)N1CCN(c2ncnc3sccc23)CC1	3.9	4.8*	nt	70.1*	-2.6	-2.2	94.3*	0.9
CC1(C)CN(c2ccccc2)C(=O)[C@H]1CC(=O)Nc1ccccc1	nt	0.1	nt	-1.2	nt	nt	nt	nt
COc1ccc(N=C2NN=C(c3ccc4c(c3)OCCO4)CS2)cc1	1.7	-0.2	-1.0	-5.4	-1.8	-1.4	nt	nt
COc1cc(NC(=O)CNC(=O)Cn2c(C)cc3ccccc3c2=O)cc(OC)c1OC	0.1	3.3*	nt	-1.6	-2.1	1.0	nt	-0.5
NS(=O)(=O)c1ccc(CCNCc2cc(Br)ccc2OCc2ccccc2F)cc1	6.1	7.6*	51.1	78.3*	1.0	2.0	65.6*	1.2
COC(=O)[C@]12CCCCC=C1N(Cc1cccc3ccccc13)C(=O)[C@H](CC(=O)NCCC(C)C)C2	nt	5.6*	nt	-1.8	nt	nt	nt	-1.1
COc1ccc(CCN(C)C(=O)C2CCN(C(=O)Nc3ccccc3)CC2)cc1OC	-0.4	0.0	nt	-0.6	0.0	-0.9	nt	nt
SMILES	UPR CHOP act	aDG glyco up	CHOP inh	MPTP block	XBP1 UPR activ	GRIN3A LBD mod	MPTP counter	aDG conf
FC(F)(F)c1cc(C(F)(F)F)c2ccc(N/N=C/c3ccccc3)nc2n1	-3.9	-0.4	13.5	-3.7	2.8	8.7	nt	nt
CCNC(=S)Nc1ccc(Cl)cc1Cl	-0.9	0.4	13.4	0.2	1.4	-1.6	nt	nt
CC1CCN(CCCNC(=O)C2CC(=O)N(CCc3ccccc3)C2)CC1 (stereo unspecified)	0.5	-0.3	nt	-0.1	-1.3	1.2	nt	nt
O=C(Cn1cnc2ccccc21)Nc1ccc(SC(F)F)cc1	-0.4	10.5*	51.5	93.2*	1.1	-3.7	86.6*	0.8
O=C(NNC(=O)c1cc(Cl)nc2ccccc12)c1ccccc1F	2.8	-0.1	nt	-0.9	-0.1	1.2	nt	nt
CN1CCN(C(=O)C2=C[C@@H](c3ccccc3)C[C@@H](OCCCCO)O2)CC1	-0.2	-0.4	13.1	-0.1	4.5	-2.4	nt	nt
COCCN(C(=O)CSc1nc2ccccc2o1)c1c(N)n(Cc2ccccc2)c(=O)[nH]c1=O	0.3	0.2	nt	-0.3	-1.4	-0.8	nt	nt
COc1ccc(C(=O)Nc2ccc(Cl)c(S(=O)(=O)Nc3ccccc3OC)c2)cc1	-1.2	3.7*	48.2	54.9*	-2.1	2.6	70.0*	0.8
Cc1nc2ccc3nc(NC(=O)c4ccc5c(c4)OCCO5)sc3c2s1	4.2	7.7*	-50.6	0.8	-3.7	-8.0	nt	-0.9
Nc1nc(Cl)cc(N2CCCC2)n1	-0.2	0.0	-17.4	-1.3	-3.4	0.8	nt	nt
CCOC(=O)/C=c1\s/c(=C\c2ccc(-c3ccccc3)cc2)c(=O)n1CC(=O)NCc1ccc2c(c1)OCO2	2.2	-0.1	-8.5	0.9	1.1	-2.6	nt	nt
COc1ccc(NC(C)C(=O)N/N=C/c2ccc([N+](=O)[O-])s2)cc1 (stereo unspecified)	0.5	9.7*	-20.6	-0.7	-2.5	-0.6	nt	3.4
COc1ccccc1Cc1c(-c2cccc(Cl)c2)nc2ccc(C)cn12	nt	-0.1	nt	1.2	nt	nt	nt	nt
CCCC(=O)c1ccc(N2CCN(C(=O)c3ccccc3Br)CC2)c(F)c1	8.5	5.2*	74.1*	79.7*	-4.5	6.6	65.6*	-0.2
CC(C)c1ccc(NC(=O)c2cc(S(=O)(=O)N3CCCC3)c[nH]2)cc1	-0.6	0.2	nt	1.5	-3.4	-11.2	nt	nt
Cc1ccc(C)c(N(C(=O)c2csnn2)C(C(=O)NC2CCCC2)c2cccnc2)c1 (stereo unspecified)	0.6	-0.2	nt	0.2	-1.1	-4.5	nt	nt
